Screens from PubChem.
The list is not random: actives were taken first. Their share in the collection is about 3.7%.
KCNK3 block: human KCNK3 channel inhibition, primary screen. actives 0.84% (n = 340,000). AID 602410. B-score at 10 µM. CHO-KCNK3 thallium flux, FluxOR fluorescence; hits give low values;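 active = B-score under library mean minus 4 SD, starting fluorescence ratio at most library mean plus 5 SD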;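 note: more negative B-score means stronger inhibition of thallium flux through KCNK3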
Kir21 inh: inhibitors of mouse Kir2.1 inward-rectifier potassium channel; P35561; HEK293-Kir2.1, FluxOR thallium flux fluorescence; hits give low values; B-score at 10 µM; actives 0.85% (n = 310,000); AID 1672;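 active = fluorescence ratio B-score at or below minus 3 SD of library scores, with starting-brightness B-score within 2 SD, cut at about -4.2 in these data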;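 note: channel flux triggered by added potassium and thallium sulfate stimulus; B-score of peak minus minimum fluorescence over baseline after thallium stimulus; more negative B-score means stronger Kir2.1 block with less thallium influx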
Target sequence (P35561 whole entry, looked up): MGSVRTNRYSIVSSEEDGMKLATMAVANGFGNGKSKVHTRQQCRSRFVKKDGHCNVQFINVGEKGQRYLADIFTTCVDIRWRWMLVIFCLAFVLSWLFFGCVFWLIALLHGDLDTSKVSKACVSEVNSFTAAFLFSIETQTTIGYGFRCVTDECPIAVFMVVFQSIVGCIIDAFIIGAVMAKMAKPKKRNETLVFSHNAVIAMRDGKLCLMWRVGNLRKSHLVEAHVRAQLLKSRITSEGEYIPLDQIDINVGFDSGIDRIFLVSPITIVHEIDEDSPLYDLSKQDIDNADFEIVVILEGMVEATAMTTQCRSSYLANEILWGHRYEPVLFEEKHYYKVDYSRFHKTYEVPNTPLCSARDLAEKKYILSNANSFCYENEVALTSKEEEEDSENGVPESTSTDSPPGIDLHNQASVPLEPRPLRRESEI
hERG rescue: hERG (human) protection from proarrhythmic block; Q12809; CHO-hERG, FluxOR thallium flux, dofetilide IC70 present; activation (rescue from dofetilide block), less the hit threshold, % at 10 µM; actives 0.51% (n = 310,000); AID 1511;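 active = activation above the mean of controls blocked by dofetilide plus 5 SD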;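 note: thallium influx through hERG after potassium depolarization seen as dye fluorescence rise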
KCNK9 block: inhibitors of human KCNK9 two-pore domain potassium channel; AID 488922; Q9NPC2; B-score at 10 µM; HEK293 KCNK9, FluxOR thallium flux fluorescence; hits give low values; actives 1.2% (n = 310,000);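 active = ratio B-score over 3 SD below the library mean, with starting fluorescence within 5 SD of its mean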;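 note: negative B-score means less thallium flux so channel inhibition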
KCNQ1 inh: human KCNQ1 channel inhibition. B-score at 10 µM. actives 1.3% (n = 310,000). CHO-K1 KCNQ1, FluxOR thallium flux fluorescence; hits give high values. P51787;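 active = compounds whose thallium flux B-score, printed positive for inhibition, exceeds three library SD while starting fluorescence stays within three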;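 note: channel opened by potassium depolarization with thallium stimulus after 20 min compound exposure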
KCNQ1 act: human KCNQ1 channel potentiation or activation; P51787; B-score at 10 µM; CHO-K1 KCNQ1, thallium flux FluxOR fluorescence; hits give high values; actives 0.35% (n = 310,000);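 active = fluorescence ratio B-score, a plate-corrected score, at least three library SD, with initial intensity B-score within 5 SD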
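Schedule – 37 °C overnight plating, 90-min dark dye load, 20-min compound pretreatment · System – stable KCNQ1 CHO-K1 line · Probe or stimulus – thallium- and potassium-containing depolarizing buffer · Measured by – kinetic FluxOR fluorescence, 10 s baseline plus 110 s post-stimulus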
* marks the source's active call; other numbers are inactive results; i = inactive; . = no result given.

SMILES	KCNK3 block	Kir21 inh	hERG rescue	KCNK9 block	KCNQ1 inh	KCNQ1 act
CC(C#N)N1CCN(S(=O)(=O)c2ccc3c(c2)CCC3)CC1 (stereo unspecified)	i	.	.	.	.	.
S=C(Nc1ccc(Nc2ccccc2)cc1)Nc1ccccn1	i	0.61	-7	-7.1*	i	i
CCCc1nc2ccc(NC(=O)c3cccs3)cc2c(=O)n1Cc1ccccc1Cl	i	-1.1	-6	-6.8*	i	i
O=C(N/N=C/c1coc2ccccc2c1=O)c1cccc([N+](=O)[O-])c1	i	-1.2	-8	i	7*	i
Oc1cccc(C(O)CNCc2ccc(-c3ccccc3)cc2)c1 (stereo unspecified)	i	-7.8*	-13	i	i	i
S=C(NNc1ccnc2cc(Cl)ccc12)Nc1ccccc1Cl	i	1.2	-16	i	8*	i
Cc1ccc(NC(=O)C2CC(=O)N(Cc3ccccc3)C2)nc1 (stereo unspecified)	i	-2.1	-16	i	i	i
Cc1cc(C)cc(NC(=O)CCN2CCOCC2)c1	i	-0.95	3	i	i	i
CCOC(=O)C(CSCC(=O)c1ccc(Cl)cc1)NC(=O)OC(C)(C)C (stereo unspecified)	i	-5.7*	-8	i	i	i
CCN(CC)CCn1c(SCC(=O)NCc2ccco2)nc2c(sc3ccccc32)c1=O	i	0.1	-12	i	i	i
Fc1cc(Br)ccc1COc1ccc(-c2nnco2)cc1	i	0.89	-11	i	i	i
O=C(NNC(=O)c1cncc(Br)c1)c1ccncc1	i	.	.	.	.	.
CCc1nc(N2CCCCC2)c2oc3ccccc3c2n1	i	-0.01	-6	i	i	i
BrC(=C\c1ccccc1)/C=N/N1CCN(Cc2ccccc2)CC1	i	-0.19	-7	i	i	i
c1ccc(COc2ccc(CNCc3cccs3)cc2)cc1	i	-13*	-14	i	i	i
COC(=O)C1=C(C(=O)OC)[C@@H]2N(Cc3ccccc3)c3ccccc3[C@@]23C[C@@H](C(=O)OC)N(C(=O)c2cc(C)oc2C)C3=N1	i	0.58	0	i	i	i
CCOc1ccccc1N1CC(O)=C(c2nc3ccccc3s2)C1=N	i	1.1	-10	i	i	i
O=[N+]([O-])c1ccccc1CN1CCN(S(=O)(=O)Cc2ccccc2)CC1	i	0.02	-3	i	i	i
N#Cc1nc(Cc2cccc3ccccc23)oc1NCCCn1ccnc1	i	-4.2	-10	i	i	i
O=C(COC(=O)c1ccc(F)c(S(=O)(=O)N2CCOCC2)c1)NCc1ccc(Cl)cc1	i	.	.	.	.	.
Cc1ccc(N(CC(=O)Nc2cc(Cl)ccc2Oc2ccccc2)S(C)(=O)=O)cc1C	i	0.77	-6	-7.5*	i	i
CCc1ccccc1NS(=O)(=O)c1cccc2nsnc12	i	-5.4*	-1	i	i	i
COc1ccc(/C=N/NS(=O)(=O)c2ccc(C)cc2)cc1OC(=O)c1ccc(C)cc1	i	0.03	-6	i	6*	i
CSc1ccc(CN(C)C(=O)C(Cc2ccccc2)NC(=O)c2ccccc2)cc1 (stereo unspecified)	i	-0.41	-21	i	i	i
Cc1c(N2C(=O)/C(=C\c3ccccc3O)SC2=S)c(=O)n(-c2ccccc2)n1C	i	-0.59	17*	i	i	42*
SMILES	KCNK3 block	Kir21 inh	hERG rescue	KCNK9 block	KCNQ1 inh	KCNQ1 act
CC(C)(C)c1ccc(OCc2nc(-c3ccccn3)no2)c(Br)c1	i	-0.41	-8	-6.8*	i	i
Cc1ccccc1CN(C)CC(=O)Nc1ccccc1Oc1ccccc1	i	0.25	-14	-7.5*	i	i
Cc1ccc(C(C(=O)NC(C)(C)C)N(Cc2cccnc2)C(=O)C(=O)NC2CCCCC2)o1 (stereo unspecified)	i	-0.66	33*	i	i	i
CCOC(=O)C1CCN(S(=O)(=O)c2ccc3[nH]c(=O)c(=O)[nH]c3c2)CC1	i	-0.51	-9	i	i	i
CCN1/C(=C\C=C(C(C)=O)C(C)=O)Sc2ccccc21	i	-7.3	-22	i	8*	i
CC1=NN(c2ccc(C)c(C)c2)C(=O)C1C(c1cccc(O)c1)C1C(=O)N(c2ccc(C)c(C)c2)N=C1C (stereo unspecified)	i	1.8	-6	-9.8*	i	i
Cc1ccc(CSCCNS(=O)(=O)c2ccc(C)cc2)cc1	i	-5.5*	-3	i	i	i
COc1ccc(C(=O)CC(=O)C(=O)Nc2ccc(Cl)cc2)cc1	i	-0.34	13*	i	i	i
S=c1[nH]nc(-c2ccco2)n1/N=C/c1cccc(Cl)c1Cl	i	-0.01	0	i	i	15*
CCOC(=O)c1ccccc1-n1nnnc1C	i	0.25	-7	i	i	i
CCc1ccc(NC(=S)Nc2cc(OC)c(NC(=O)C(C)C)cc2OC)cc1	i	-0.06	-12	i	i	i
O=C(O)CCNc1cc(N2CCN(C(=O)c3ccco3)CC2)c2noc3c2c1C(=O)c1ccccc1-3	i	-0.93	-18	i	i	i
FC(F)(F)c1cnc2c(-c3ccccc3)n[nH]c2c1	i	-2.2	-13	i	i	i
CCCOc1ccccc1N/C(N)=N/c1nc(C)cc(C)n1	i	-0.67	-14	i	i	i
CN(C)CCCN(C(=O)c1cc2cc([N+](=O)[O-])ccc2s1)c1nc2cc3c(cc2s1)OCCO3	i	1.9	-16	i	6*	i
CCCc1nc(SCC(=O)N2CCc3ccccc3C2)c2ccccc2n1	i	-5.6*	-2	i	i	i
COc1cc(/C=C/c2nc(N)nc(-c3ccccc3O)n2)cc(OC)c1OC	i	-1.2	-13	-7.7*	i	i
Cc1ccc(S(=O)(=O)N(C)C[C@H]2Oc3ccc(NC(=O)Nc4c(C)noc4C)cc3CC(=O)N([C@@H](C)CO)C[C@@H]2C)cc1	i	.	.	.	.	.
CCOC(=O)n1c(=O)n(Cc2ccc(Cl)c(Cl)c2)c2ccccc21	i	0.25	-6	-7.4*	i	i
CCCCOn1c(C)c(C(=O)OCC)c2c3no[n+]([O-])c3ccc21	i	1.2	-1	i	i	i
CCOc1cccc(C(=O)Nc2ccc3[nH]ncc3c2)c1	i	-0.15	4.9*	i	i	i
CN1/C(=C\C(=S)NC(=O)c2cccc(Br)c2)C(C)(C)c2ccccc21	i	0.99	-4	i	i	i
